Test results from paper PMC8052299 (Biochemical pharmacology, 2021).
Read-outs that look alike come from different tables or passages of the source.

Columns and labels:
[1] = tested on: HIV-1NL4.3; experiment: HIV replication assay in PBMCs; type: cell-based; conditions: for HIV replication suppressed: day 6
[2] = Viability of uninfected PBMCs; type: cell-based, human; conditions: human, CC50, uninfected PBMCs, Viacount dye
[3] = tested on: class I and II HDAC; experiment: Cellular HDAC activity assay; type: cell-based; conditions: for IC50: read-out: HDAC Inhibition IC50, Jurkat cells, 90 min, HDAC-Glo I/II
[4] = tested on: J-Lat 10.6 cells; experiment: LRA-induced provirus expression; type: cell-based
[5] = tested on: J-Lat 9.2 cells; experiment: LRA-induced provirus expression; type: cell-based; conditions: for stimulation of GFP expression: J-Lat 9.2, data not shown; for GFP expression induced, % of cells: LRA only
[6] = biological target: CDK9/cyclin T1 (Homo sapiens, UniProt P50750); experiment: CDK9 kinase activity assay; type: biochemical
Sequence of CDK9/cyclin T1 (P50750 whole entry): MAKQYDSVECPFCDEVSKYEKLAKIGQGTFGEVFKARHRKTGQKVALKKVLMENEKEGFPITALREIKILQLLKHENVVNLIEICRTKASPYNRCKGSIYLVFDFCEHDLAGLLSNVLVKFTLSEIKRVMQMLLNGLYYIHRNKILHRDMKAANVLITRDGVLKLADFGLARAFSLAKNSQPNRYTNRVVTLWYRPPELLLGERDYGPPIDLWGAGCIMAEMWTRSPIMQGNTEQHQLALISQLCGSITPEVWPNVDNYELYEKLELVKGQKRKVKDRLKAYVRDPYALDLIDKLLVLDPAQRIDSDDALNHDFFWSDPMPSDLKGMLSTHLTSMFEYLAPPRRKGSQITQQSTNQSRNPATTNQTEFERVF
Sequence of CDK9/cyclin T1 (O60563 whole entry partner): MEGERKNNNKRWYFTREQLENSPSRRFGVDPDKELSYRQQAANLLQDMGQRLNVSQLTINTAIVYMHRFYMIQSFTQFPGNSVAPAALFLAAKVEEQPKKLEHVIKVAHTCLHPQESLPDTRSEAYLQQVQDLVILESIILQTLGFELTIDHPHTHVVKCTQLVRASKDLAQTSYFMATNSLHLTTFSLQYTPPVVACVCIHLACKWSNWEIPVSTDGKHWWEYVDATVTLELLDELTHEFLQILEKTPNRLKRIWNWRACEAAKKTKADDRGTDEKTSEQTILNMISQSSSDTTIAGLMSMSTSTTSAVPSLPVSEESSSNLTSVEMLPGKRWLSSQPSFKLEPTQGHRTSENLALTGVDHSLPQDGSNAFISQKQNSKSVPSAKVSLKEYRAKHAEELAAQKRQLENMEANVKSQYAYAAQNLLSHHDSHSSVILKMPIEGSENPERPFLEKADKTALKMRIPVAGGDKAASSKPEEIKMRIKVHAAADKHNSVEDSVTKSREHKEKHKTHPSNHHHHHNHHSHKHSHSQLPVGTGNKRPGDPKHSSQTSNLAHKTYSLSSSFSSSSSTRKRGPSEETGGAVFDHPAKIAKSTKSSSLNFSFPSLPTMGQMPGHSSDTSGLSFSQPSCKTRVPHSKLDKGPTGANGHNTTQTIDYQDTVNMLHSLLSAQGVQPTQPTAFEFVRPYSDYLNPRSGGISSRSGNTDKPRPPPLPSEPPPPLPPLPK

[7] = tested on: J-Lat 10.6 cells; type: cell-based; conditions: for GFP expression 24 hours after washing, % of vehicle-treated control cells: washed, 24 h drug-free
[8] = tested on: Tat-dependent transactivation; experiment: Tat-transactivated mCherry expression in JurTat cells; type: cell-based; conditions: for effect on ratio of mCherry:Dendra fluorescence: up to 30 μM
In short: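 JurTat cells (Tat-Dendra plus HIV LTR-mCherry) were induced with 500 ng/mL doxycycline and seeded at 200,000 cells/well with test compound or 0.1% DMSO. After 24 h, Tat-Dendra and mCherry were measured by flow cytometry. Values are percent positive cells and mCherry:Dendra fluorescence ratio, expressed relative to 0.1% DMSO-treated cells.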

[9] = tested on: OM-10.1 cells; experiment: TNFα-induced provirus expression; type: cell-based; conditions: for EC50: 24 h, read-out: TNFα EC50, inhibition of provirus expression
In short: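 OM-10.1 cells seeded at 200,000 cells/well and co-treated with 1 ng/mL TNFα plus test compound or 0.1% DMSO for 24 h. Cells were fixed, permeabilized, stained for intracellular p24Gag (KC57-RD1) and scored on live-gated cells by flow cytometry. EC50s were derived after normalizing to TNFα-only controls.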

[10] = tested on: PBMCs; experiment: Viability of uninfected PBMCs; type: cell-based, human; conditions: 6 days; for CC50: Viacount dye; for toxicity: up to 30 μM
[11] = tested on: Jurkat cells; experiment: Jurkat cell viability, 24 h; type: cell-based; conditions: 30 μM
[12] = tested on: Tat-dependent transactivation; experiment: HIV Tat-induced GFP expression in CEM-GXR cells; type: cell-based, HIV-1
[13] = J-Lat 10.6, 24 h, read-out: HMBA EC50, inhibition of provirus expression
[14] = J-Lat 10.6, 24 h, read-out: JQ1 EC50, inhibition of provirus expression
[15] = J-Lat 10.6, 24 h, read-out: TNFα EC50, inhibition of provirus expression
[16] = J-Lat 9.2, 24 h, read-out: Panobinostat EC50, inhibition of provirus expression
[17] = J-Lat 9.2, 24 h, read-out: Prostratin EC50, inhibition of provirus expression
[18] = J-Lat 9.2, 24 h, read-out: TNFα EC50, inhibition of provirus expression
[19] = 15 μM, JurTat + 500 ng/mL Dox, 24 h

Molecule	CC50 at 6 days [2] [µM]	HDAC activity inhibited ([3]; 10 μM, Jurkat) [%]	IC50 [3] [µM]	EC50 [4, 13] [µM]	EC50 [4, 14] [µM]	EC50 [4, 15] [µM]	EC50 [5, 16] [µM]	EC50 [5, 17] [µM]	EC50 [5, 18] [µM]	IC50 [6] [µM]	GFP expression 24 hours after washing, % of vehicle-treated control cells ([7]; 10 μM for 21 days, J-Lat 10.6) [%]	EC50 [9] [µM]	other results
O=c1cc(-c2ccc(O)cc2)oc2cc(O)cc(O)c12 [Apigenin, apigenin]	19.8 ± 6.5	19.4 ± 5.4	47.2 ± 6.7	5.2 ± 0.8	7.2 ± 1.1	6.2 ± 0.3	4.1 ± 0.4	7.3 ± 1.1	5.6 ± 0.6	0.21 ± 0.1	80.6 ± 80.5	4.1 ± 0.8	Selectivity Index (CC50/EC50) [1]: 4.0; Dendra, % of fluorescence in cells treated with only Dox ([8]; 15 μM, JurTat): 39.9%; mCherry, % of fluorescence in cells treated with only Dox ([8]; 15 μM, JurTat): 13.7%; residual mCherry fluorescence as % of residual Dendra fluorescence ([8]; 15 μM, JurTat): 34.3%; Dendra expression, % of cells [8, 19]: 17.4 ± 6.5%; mCherry expression, % of cells [8, 19]: 1.8 ± 0.7%; EC50, mCherry:Dendra fluorescence ratio ([8]; JurTat + 500 ng/mL Dox, 24 h): 14.5 ± 1.5 µM
COc1cc(F)ccc1-c1ncnc(Nc2cccc(C[S@](C)(=N)=O)c2)n1 [Atuveciclib, atuveciclib, reference compound]	24.7 ± 4.9	11.3 ± 12.9	> 90	1.8 ± 0.1	2.4 ± 0.2	4.3 ± 0.2	3.6 ± 0.8	1.8 ± 0.1	1.7 ± 0.2	–	53.0 ± 0.8	1.8 ± 0.09	CC50 [10]: 24.4 ± 1.5 µM; HDAC activity inhibited ([3]; 90 μM, Jurkat): 29.7 ± 14.3%; GFP expression 11 days following wash-out ([7]; 10 μM for 21 days, J-Lat 10.6): returned to those of untreated controls; GFP expression before wash-out, % of untreated cells ([7]; 10 μM, 21 days, J-Lat 10.6): 3.4 ± 0.7%; spontaneous GFP production abolished ([7]; 10 μM, after 9 days, J-Lat 10.6): > 95%; duration of reinforced latency following withdrawal in vitro ([7]; J-Lat 10.6, after 21 days' treatment): 9 days; viability reduced vs 0.1% DMSO [11]: 61.3 ± 2.6%
O=c1cc(-c2ccccc2)oc2cc(O)cc(O)c12 [Chrysin, chrysin]	> 30	37.9 ± 7.7	24 ± 4.8	6.7 ± 1.4	7.7 ± 1.5	6.3 ± 0.7	2.8 ± 0.4	4.3 ± 1.2	4 ± 0.4	0.021 ± 0.01	70.9 ± 65.6	4.7 ± 0.3	Selectivity Index (CC50/EC50) [1]: > 3.3; toxicity [10]: no toxicity was observed; provirus expression inhibited ([5]; 3 μM, J-Lat 9.2, 10 ng/mL TNFα): 22.5 ± 24.9%; provirus expression inhibited ([5]; 10 μM, J-Lat 9.2, 10 ng/mL TNFα): 88.3 ± 8.8%
CC(=O)NCCCCCCNC(C)=O [HMBA, reference compound]	–	–	–	–	–	–	–	–	–	–	–	–	GFP production, % of cells ([4]; J-Lat 10.6, 10 mM, LRA only): 34.6 ± 1.4%; stimulation of GFP expression [5]: did not stimulate GFP expression
Cc1sc2c(c1C)C(c1ccc(Cl)cc1)=N[C@@H](CC(=O)OC(C)(C)C)c1nnc(C)n1-2 [JQ1, reference compound]	–	–	–	–	–	–	–	–	–	–	–	–	GFP production, % of cells ([4]; J-Lat 10.6, 10 μM, LRA only): 35.9 ± 2.0%; stimulation of GFP expression [5]: did not stimulate GFP expression
O=c1cc(-c2ccc(O)c(O)c2)oc2cc(O[C@@H]3O[C@H](CO)[C@@H](O)[C@H](O)[C@H]3O)cc(O)c12 [L7G, luteolin-7-glucoside]	–	–	> 90	–	–	–	–	–	–	–	–	–	HIV replication suppressed ([1]; 1 μM): 26.3 ± 24.8%; HIV replication suppressed ([1]; 10 μM): 77.3 ± 32.7%; CC50 [10]: 18.3 ± 2.5 µM; EC50 ([4]; read-out: HMBA EC50, inhibition of provirus expression, J-Lat 10.6, 10 mM HMBA, 24 h, GFP): 10.1 ± 3.5 µM; EC50 ([4]; read-out: JQ1 EC50, inhibition of provirus expression, J-Lat 10.6, 10 μM JQ1, 24 h, GFP): 16.4 ± 3.3 µM; EC50 ([4]; read-out: TNFα EC50, inhibition of provirus expression, J-Lat 10.6, 10 ng/mL TNFα, 24 h, GFP): 11.9 ± 0.5 µM; EC50 ([12]; read-out: Tat-dependent transactivation EC50, pCMV-Tat-transfected CEM-GXR cells, GFP, 24 h): > 30 µM; inhibition of Tat-induced GFP expression ([12]; up to 30 μM, CEM-GXR): unable to inhibit GFP expression; EC50 ([5]; read-out: Panobinostat EC50, inhibition of provirus expression, J-Lat 9.2, 0.1 μM panobinostat, 24 h, GFP): 4.3 ± 0.4 µM; EC50 ([5]; read-out: Prostratin EC50, inhibition of provirus expression, J-Lat 9.2, 10 μM prostratin, 24 h, GFP): 17.3 ± 2.2 µM; EC50 ([5]; read-out: TNFα EC50, inhibition of provirus expression, J-Lat 9.2, 10 ng/mL TNFα, 24 h, GFP): 4.5 ± 0.6 µM; CDK9 IC50 fold higher than aglycone analogue luteolin [6]: 96 fold; IC50 ([6]; read-out: CDK9 inhibition IC50, purified CDK9/cyclin T1, 10 μM ATP, ADP-Glo): 6.9 ± 3.9 µM; spontaneous latency reversal ([7]; 10 μM, 21 days, J-Lat 10.6): highly variable, but not inhibited; effect on ratio of mCherry:Dendra fluorescence ([8]; JurTat): neither naringenin nor L7G substantially affected the ratio; EC50 ([9]; OM-10.1, 1 ng/mL TNFα, p24Gag): 10.3 ± 1.2 µM
O=c1cc(-c2ccc(O)c(O)c2)oc2cc(O)cc(O)c12 [Luteolin, luteolin]	13.9 ± 5.9	10.1 ± 1.6	> 90	26.5 ± 5.8	15.4 ± 1.5	13.6 ± 0.8	6.8 ± 0.8	20.6 ± 2.6	7.6 ± 0.6	0.072 ± 0.03	79.9 ± 26.6	10.3 ± 0.6	Selectivity Index (CC50/EC50) [1]: 1.1; HDAC activity inhibited ([3]; 100 μM, Jurkat): 42.6 ± 9.5%; EC50, mCherry:Dendra fluorescence ratio ([8]; JurTat + 500 ng/mL Dox, 24 h): 9.5 ± 1.5 µM
O=C1C[C@@H](c2ccc(O)cc2)Oc2cc(O)cc(O)c21 [Naringenin, naringenin, reference compound]	> 30	–	88.7 ± 32.1	> 30	> 30	> 30	> 30	> 30	> 30	> 30	–	> 30	antiviral activity ([1]; up to 30 μM): no antiviral activity was observed; toxicity [10]: No toxicity was observed; inhibition of LRA-induced provirus expression ([4]; J-Lat 10.6, TNFα, JQ1, HMBA): did not inhibit any LRA-induced provirus expression; effect on ratio of mCherry:Dendra fluorescence ([8]; JurTat): neither naringenin nor L7G substantially affected the ratio; inhibition of TNFα-induced provirus expression ([9]; OM-10.1, 1 ng/mL TNFα): no inhibition was observed
Cc1[nH]c2ccccc2c1CCNCc1ccc(/C=C/C(=O)NO)cc1 [panobinostat, reference compound]	–	–	–	–	–	–	–	–	–	–	–	–	cellular HDAC activity reduced ([3]; 0.1 μM, Jurkat): 88.0 ± 10.9%; GFP expression induced, % of cells ([5]; J-Lat 9.2, 0.1 μM, 24 h): 10.8 ± 1.4%
CC(=O)O[C@@]12C[C@@H](C)[C@@]3(O)[C@@H](C=C(CO)C[C@]4(O)C(=O)C(C)=C[C@@H]34)[C@@H]1C2(C)C [prostratin, reference compound]	–	–	–	–	–	–	–	–	–	–	–	–	GFP expression induced, % of cells ([5]; J-Lat 9.2, 10 μM, 24 h): 10.7 ± 2.7%
TNFα	–	–	–	–	–	–	–	–	–	–	–	–	GFP-positive cells induced ([4]; J-Lat 10.6, 10 ng/mL, 24 h, LRA only): 80.3 ± 2.6%; GFP expression induced, % of cells ([5]; J-Lat 9.2, 10 ng/mL, 24 h): 10.4 ± 1.7%; p24Gag production induced, % of live-gated cells ([9]; OM-10.1, 1 ng/mL): 90.6 ± 4.0%
